HNF4A DNA FP = change in binding of human HNF4 alpha to DNA; HNF4a-FITC DNA binding, fluorescence polarization, 1 h; activity change, % at 10 µM; actives 0.3% (n = 360,000); in the data active = activity change above about 30%, passing the limit was not always enough
CSN inh = CSN deneddylation inhibition. actives 0.38% (n = 360,000). inhibition, % at 12.5 µM. Purified CSN, SCF-Nedd8-OG deneddylation, fluorescence polarization. Q92905. AID 651999;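 active = pattern-corrected inhibition above about 35%, with an unprinted fluorescence ratio check between 0.5 and 1.5, limit read from the data, passing the limit was not always enough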;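 also: 0% = enzyme with substrate and 100% = substrate without enzyme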
Target sequence (Q92905 whole entry, looked up, one chain of several): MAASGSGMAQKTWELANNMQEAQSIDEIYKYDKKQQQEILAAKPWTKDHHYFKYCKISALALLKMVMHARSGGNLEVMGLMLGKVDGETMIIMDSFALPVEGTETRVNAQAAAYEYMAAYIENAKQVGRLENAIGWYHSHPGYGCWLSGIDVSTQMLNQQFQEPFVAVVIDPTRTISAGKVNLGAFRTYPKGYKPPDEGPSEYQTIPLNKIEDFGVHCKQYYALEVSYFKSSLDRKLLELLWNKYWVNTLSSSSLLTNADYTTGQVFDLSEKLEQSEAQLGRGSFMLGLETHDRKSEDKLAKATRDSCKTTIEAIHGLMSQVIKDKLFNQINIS
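Schedule: reaction 90 min, room temperature / Assay system: HEK293T-derived human Csn5 enzyme / Input: Csn5 at 0.24 nM final / Measure: inhibition of Csn5 cleavage, % / Control set: substrate-only high control, full reaction low control / Technique: fluorescence polarization of the substrate / Buffer or medium: Tris/NaCl/DTT buffer, pH 7.5 / Reagent: SCFSkp2-Nedd8OG substrate at 10 nM final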
Rpn11 block = inhibitors of human proteasome Rpn11. O00487. human 26S proteasome, Ub4-pepOG fluorescence polarization; 20S core pre-blocked with epoxomicin. inhibition, % at 20 µM. actives 0.59% (n = 360,000). AID 588493;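 active = inhibition at 20 µM, scaled to each plate's controls, above about 33%, limit read from the data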
TPT1 inh = blocks Candida albicans tRNA 2'-phosphotransferase; recombinant caTPT1, FP RNA substrate dephosphorylation; inhibition, % at 5 µM; actives 0.81% (n = 300,000);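 active = inhibition above the mean of all tested compounds plus 3 SD, set per screening campaign, cut at about 24% in these data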;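 also: plate controls were DMSO alone for no effect and ferristatin control at 100 nM for full effect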
SENP1 FRET inh = blocks the human SENP1 SUMO protease catalytic domain; recombinant SENP1 catalytic domain, CyPet-SUMO1-YPet FRET cleavage; inhibition, % at 10 µM; actives 0.21% (n = 360,000); AID 624204;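 active = inhibition at least 30% at 10 µM, raw YFP signal under a set limit, fluorescence ratio 0.5 to 1.5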;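 also: 0% = enzyme with DMSO and 100% = no enzyme wells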
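Controls: no-enzyme wells low, DMSO-plus-enzyme wells high control. Test system: human recombinant His6-tagged SENP1 catalytic domain enzyme. Reagent: SFCypet-SUMO1-SFYpet FRET protein substrate, 25 nM final. Doses: one dose per compound, 10 µM, 0.5% DMSO. Detection: FRET, CFP and YFP emission. Timing: 50 min reaction at room temperature.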
SENP1 conf = SENP1 (human) inhibition, single concentration confirmation | recombinant SENP1, CyPet-SUMO1-YPet FRET cleavage | shares compounds with SENP1 FRET inh | inhibition, % at 10 µM | actives 34% (n = 520); in the data active = inhibition mostly above about 35%, no sharp cut-off; inactive = mostly below about 32%;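 also: 0% = enzyme with DMSO and 100% = no enzyme control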
SENP1 kinetic = confirmation of human SENP1 SUMO protease inhibitors, kinetic | actives 26% (n = 520) | inhibition, % at 10 µM | recombinant SENP1, CyPet-SUMO1-YPet FRET kinetic cleavage | shares compounds with SENP1 FRET inh; in the data active = inhibition mostly above about 32%, no sharp cut-off; inactive = mostly below about 29%;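 also: 0% = DMSO with enzyme and 100% = no enzyme substrate only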
An asterisk follows results filed as active; nt = not tested or not shown. A selection: hits, their analogues and other compounds. The true share with any hit is near 1.6%.

SMILES	HNF4A DNA FP	CSN inh	Rpn11 block	TPT1 inh	SENP1 FRET inh	SENP1 conf	SENP1 kinetic
CN(C)C(=O)CSc1ccc(S(=O)(=O)N2CCCC2)cn1	-2	4	-8	nt	39*	44*	42*
Cc1ccc(S(=O)(=O)NCCc2ccncc2)cc1[N+](=O)[O-]	1	-3	-2	-2	3	nt	nt
NC(c1csc(Nc2cc(NCCCO)ncn2)n1)c1ccccc1Cl (centres undefined)	1	3	2	nt	-3	nt	nt
Cc1sc(-c2ccccn2)nc1OC(=O)c1cccc(Cl)c1Cl	5	-2	3	-1	36*	38	50*
O=C(CSc1ccc(Br)cc1)Nc1ccccc1N1CCOCC1	0	1	-2	-2	3	nt	nt
COc1ccc(N=Nc2nc3cc(Br)c(Br)cc3n2C)c(OC)c1	-63	-60	-196	-95	61*	32	44*
N#C/C(C(=O)NCCc1ccccc1)=C1/N=C(NC(=O)c2cccs2)c2ccccc21	9	3	2	3	36*	-27	5
Nc1nn(-c2ccccc2)c2ccc([N+](=O)[O-])cc12	0	-1	-7	3	32*	32	8
C=CCOc1cccn2c(N(C=O)Cc3ccc(OC)cc3)c(CC)nc12	1	4	6	nt	-8	nt	nt
CCc1nc2ccc(C(=O)N(C)C(C)C)cn2c1N(CCC(C)C)CCN(C)C	-2	-4	-11	nt	-53	nt	nt
Cc1ccc2nc3sc(C(=O)NCc4ccco4)c(N)c3cc2c1	15	6	29	8	34*	110*	71*
O=C(CN1C(=O)c2ccccc2C1=O)OCC(=O)c1ccccc1	-3	-2	-2	4	2	nt	nt
COCCn1c(N)c(S(=O)(=O)c2cccs2)c2nc3ccccc3nc21	5	0	-6	-3	-36	nt	nt
CC(=O)CC1c2cc(F)ccc2C=C(c2ccsc2)N1c1ccc(-c2cccnc2)cc1 (centres undefined)	-1	1	nt	nt	-5	nt	nt
N#CC1=C(N)Oc2cc(Nc3ccccc3)ccc2C1c1ccncc1 (centres undefined)	-2	5	24	7	77*	31*	24
COc1ccccc1NC(=O)Nc1cccnc1	3	-3	3	-4	1	nt	nt
Cc1ccc(C(=O)Nc2nc(-c3ccco3)c(-c3ccco3)s2)o1	-5	42	5	nt	-21	nt	nt
Cn1c(=O)c2[nH]c(-c3ccccc3)c(O)c2n(C)c1=O	-26	-32	-67	-72	60*	56*	54*
Cc1cccc(/C=N\N=C\c2cccc(C)c2)c1	1	1	-1	2	0	nt	nt
CN(N=Cc1cccc2cccnc12)c1ccc([N+](=O)[O-])cc1[N+](=O)[O-]	-40	-72	-95	nt	31*	35*	22
Fc1ccc(-c2cnn3c(-c4cccs4)ccnc23)cc1	8	4	7	nt	56*	24	19
COC(=O)c1ccccc1NC(=O)Cn1nc2n(C)c3ccccc3n2c(=O)c1=O	nt	nt	nt	-2	nt	nt	nt
O=c1c2ccccc2nc(/C=C/c2cc(Br)ccc2O)n1CCO	0	-1	9	2	76*	84*	45*
Clc1ccc(/C=C/c2ncc[nH]2)c(Cl)c1	-3	7	-5	2	1	nt	nt
CC(C)n1cnc2c(Nc3cccc(Cl)c3)nc(NCCCO)nc21	1	-1	-1	-1	-1	nt	nt
Cc1ccc(N(C)S(=O)(=O)c2ccc(-c3cc(C)no3)s2)cc1	-2	3	-5	-3	0	nt	nt
C[C@@H]1C=CC(=O)O[C@@H]1c1ccc(Cl)cc1	nt	nt	nt	-3	nt	nt	nt
CC(=O)Nc1cc(-c2ccc(N3CCN(C)CC3)cc2)cn2c(-c3cccc(C(C)=O)c3)cnc12	7	12	6	nt	37*	20	13
